An excerpt weighted towards active compounds, which were near 2.3% of everything screened.
FN deposition inh: fibronectin deposition inhibition. AH1F fibroblasts, Alexa488-fibronectin deposition fluorescence, overnight. inhibition, % at 12.6 µM. hit rate 0.086% among 350,000;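 active = mean inhibition across replicates of 30% or more, regardless of how many single replicates reach that level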;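 also: positive control wells lacked labelled fibronectin entirely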
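Test system: AH1F fibroblast monolayer depositing Alexa488-labelled fibronectin into matrix. Input: 10000 cells per well. Technique: fluorescence, ex 485 nm, em 525 nm. Buffer or medium: DMEM plus 2% serum, read in PBS. Timing: 1 h cell adhesion before compound, then overnight fibronectin incubation. Compound: single dose, pinned. Read-out basis: inhibition from reduced deposited-fibronectin fluorescence.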
HIV Env fusion: inhibitors of HIV Env-mediated cell fusion; HeLa-JRFL Env/CEM21 cell fusion, luciferase; hit rate 1.1% among 360,000; inhibition, % at 12.3 µM;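 active = mean replicate inhibition score of at least 50 and every replicate individually at or above 50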;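 also: 0% = plate neutral controls and 100% = maraviroc near 300 nM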
CFTR F508del cor: CFTR F508del correction in bronchial cells; CFBE cells, YFP halide quenching; stimulated with forskolin plus potentiator P3; % fluorescence drop versus neutral controls; activity (quench increase), % at 7.58 µM; hit rate 0.36% among 350,000; AID 720511;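 active = mean added fluorescence quench of at least 8% versus neutral control, with both replicates also reaching 8%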;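 also: cells transiently co-express mutant CFTR-F508del with the halide-sensitive YFP; corrector assay measuring rescue of mutant channel to the surface after 24 h compound exposure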
PGC1a acetyl inh: PGC1a acetylation modulation, inhibitor mode. U2OS PGC1a acetylation, AlphaScreen anti-acetyl-lysine; with virally co-expressed GCN5 acetyltransferase. inhibition, % at 15.6 µM. hit rate 0.17% among 350,000. AID 651687;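 active = every replicate shows inhibition of at least 40%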;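 also: 0% = neutral control wells and 100% = positive control wells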
PAX8 inh HTS: PAX8 transcriptional activity inhibition | RMG-I TPO-luciferase reporter, SteadyGlo, 24 h | inhibition, % at 12.6 µM | hit rate 1.2% among 360,000 | AID 652154;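 active = mean replicate inhibition at least 60% with every replicate also reaching 60%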;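 also: luciferase light reporting Pax8 driven TPO promoter activity; plate controls were median of neutral control wells for no effect and mitoxantrone controls for full effect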
EWS-Fli inh: EWS/Fli transcriptional activity inhibition; A673 NR0B1-luciferase reporter, viability-normalised; inhibition, % at 12.6 µM; AID 651661; hit rate 0.67% among 350,000;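 active = mean inhibition of at least 50% after viability correction, with every replicate also passing that limit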;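 also: firefly luciferase signal divided by Alamar Blue viability fluorescence both relative to DMSO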
* = called active by the depositor; i = inactive; u = inconclusive; x = no result given; [ ] = remark or other dose.

SMILES | FN deposition inh | HIV Env fusion | CFTR F508del cor | PGC1a acetyl inh | PAX8 inh HTS | EWS-Fli inh
c1ccc(COc2ccc(OCCCN3CCCC3)cc2)cc1 | -5 | x | -2 | x | 67* | -11
CCCC(=O)Nc1ccc2c(c1)nc(CCN1CCN(c3ccccn3)CC1)n2C | 10 | -13 | x | -4 | 20 | -3
O=C1C=C(c2cccc3c2oc2ccccc23)CCC1 | 7 | u | 2 | x | -18 | -1
O=C(c1ccccc1)N1CCCC(c2nc3c(nnn3Cc3ccccc3)c(=O)[nH]2)C1 (stereo unspecified) | 8 | 24 | x | 0 | x | x
C[C@@H]1CN(C)C(=O)c2cc(N)ccc2O[C@@H]1CN(C)S(C)(=O)=O | -3 | x | x | x | x | x
O=C(CC1Sc2ccccc2NC1=O)NNc1cccc(Cl)c1Cl (stereo unspecified) | 12 | 19 | 8.3* | x | 28 | 10
COc1cc2c(cc1OC)C(c1cccs1)N(C(=O)c1cccnc1)CC2 (stereo unspecified) | 4 | -13 | 9.9* | -7 | 19 | 37
Cc1cccc([C@@H]2[C@@H]3C(=O)N(Cc4ccccc4)C(=O)[C@@H]3[C@]3(Cc4ccccc4)C(=O)N(c4cccc(Cl)c4)C(=O)N23)c1 | -9 | -206 | -3 | x | 16 | 3
CC(=O)c1c(C)[nH]c(C(=O)OCCCCN2C(=O)c3ccccc3C2=O)c1C | 1 | 98* | x | x | 25 | x
N#C/C(=C\c1c(N(Cc2ccccc2)Cc2ccccc2)nc2ccccn2c1=O)C(N)=O | -2 | 58* | x | x | -7 | x
O=C(Nc1ccc(N2CCOCC2)c(Cl)c1)c1ccc([N+](=O)[O-])o1 | x | i | -4 | x | 71* | 14
COc1ccc(OC)c(COC(=O)c2cc([N+](=O)[O-])ccc2N2CCOCC2)c1 | 15 | 48 | 6 | -3 | 25 | 65*
CNC[C@@H]1Oc2ccc(N)cc2C(=O)N(C)C[C@@H]1C | 8 | x | x | x | x | x
COc1ccc(NC(=O)CCN2C(=O)c3ccccc3C2=O)c(OC)c1 | 1 | -39 | -1 | x | -1 | 0
CCC(=O)N1CC2(CCN(Cc3ccc(Cl)cc3)CC2)c2c(n(C)c3cc(OC)ccc23)[C@H]1CO | 11 | x | 14* | 6 | 36 | 11
Cc1ccc(NC(=O)c2cc3c(s2)CCC3)cc1S(=O)(=O)N1CCOCC1 | 3 | 58* | x | x | x | x
CC1CC(=O)NN=C1c1cccs1 (stereo unspecified) | 5 | -1 | -1 | 8 | -12 | -6
CCC(=O)Nc1cccc(-c2ccc(N3CCC(C)CC3)nn2)c1 | 5 | 16 | -3 | x | 18 | x
CCN1CCN(Cc2ccc(NC(=O)c3ccc(C)c(NC(=O)c4cncc(-c5cccs5)c4)c3)cc2C(F)(F)F)CC1 | x | x | x | 69* | x | x
Cc1noc(C)c1NC(=O)Nc1ccc2c(c1)CC(=O)N([C@@H](C)CO)C[C@H](C)[C@@H](CN(C)Cc1ccc(C(F)(F)F)cc1)O2 | -5 | 9[16.7 µM] | 1 | -1 | 14 | 15
CCOc1ccc(N2CC(C(=O)Nc3ccc(S(=O)(=O)NCC4CCCO4)cc3)CC2=O)cc1 (stereo unspecified) | -1 | 6 | 0 | 56* | -5 | -11
C=CCC[C@@H](Cc1ccc(F)cc1)C(=O)OC[C@@H](NC(=O)[C@@H](CC=C)CC(=O)N[C@@H](CO)Cc1ccccc1)C(C)(C)C | -3 | -23 | -2 | -7 | 33 | -1
COc1ccc(CCN2C(=O)c3[nH]nc(-c4ccccc4O)c3C2c2ccccc2)cc1OC (stereo unspecified) | -15 | 147* | x | -53 | 29 | x
COC(=O)CC1NCCc2cc(OC)c(OC)cc21 (stereo unspecified) | -1 | 19 | -1 | 2 | -2 | -4
CCN(Cc1ccccc1)C(c1ccccn1)c1nnnn1C1CCCCC1 (stereo unspecified) | x | x | x | -4 | x | x
O=C(C[C@H]1C[C@@H]2c3cc(NC(=O)Nc4ccc(C(F)(F)F)cc4)ccc3O[C@@H]2[C@@H](CO)O1)NCc1ccc(Cl)cc1 | x | 11[16.7 µM] | -4 | -8 | 89* | 21
Cc1ccc(O)c(-c2cc(C(F)(F)C(F)F)nc(-c3ccccc3)n2)c1 | x | x | x | 10 | x | x
COc1cc(OC)c(/C=N/NC(N)=S)cc1Br | 3 | -104 | x | x | -19 | -23

Screening results: PubChem BioAssay, Broad Institute
